Data taken from ChEMBL document CHEMBL3286287, “Identification of a new selective dopamine D4 receptor ligand” (Bioorg Med Chem, 2014).

Columns and labels:
[1] = target: D(1A) dopamine receptor (Homo sapiens, UniProt P21728); test: Displacement of [3H]SCH23390 from human dopamine D1 receptor by PDSP assay; set-up: concentration or dose not given beside the values; conditions: for inhibition: concentration not given here
[2] = target: D(1B) dopamine receptor (Homo sapiens, UniProt P21918); test: Displacement of [3H]SCH23390 from human dopamine D5 receptor by PDSP assay; set-up: concentration or dose not given beside the values; conditions: for inhibition: concentration not given here
[3] = Selectivity ratio of Ki for human dopamine D3 receptor to Ki for rat dopamine D4 receptor
[4] = Selectivity ratio of Ki for human dopamine D2 receptor to Ki for rat dopamine D4 receptor
[5] = target: D(3) dopamine receptor (Homo sapiens, UniProt P35462); test: Displacement of [3H]N-methylspiperone from human dopamine D3 receptor by PDSP assay
[6] = target: T1, D(4) dopamine receptor (Rattus norvegicus, UniProt P30729); test: Displacement of [3H]N-methylspiperone from rat dopamine D4 receptor by PDSP assay
T1 sequence (P30729 whole entry): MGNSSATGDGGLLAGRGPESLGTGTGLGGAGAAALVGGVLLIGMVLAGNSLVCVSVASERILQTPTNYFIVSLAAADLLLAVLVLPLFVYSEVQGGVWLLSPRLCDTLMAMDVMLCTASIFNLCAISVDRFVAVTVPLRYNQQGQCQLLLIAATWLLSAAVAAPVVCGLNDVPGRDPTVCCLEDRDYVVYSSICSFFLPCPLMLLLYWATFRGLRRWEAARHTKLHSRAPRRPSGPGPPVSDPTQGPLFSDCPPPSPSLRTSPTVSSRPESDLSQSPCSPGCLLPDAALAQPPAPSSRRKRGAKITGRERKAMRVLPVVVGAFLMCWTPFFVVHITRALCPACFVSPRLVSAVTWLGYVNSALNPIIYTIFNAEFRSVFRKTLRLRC

[7] = target: D(2) dopamine receptor (Homo sapiens, UniProt P14416); test: Displacement of [3H]N-methylspiperone from human dopamine D2 receptor by PDSP assay
[8] = Binding affinity to sigma-2 receptor (unknown origin) by PDSP assay; set-up: species or system Homo sapiens
[9] = target: Sigma non-opioid intracellular receptor 1 (Homo sapiens, UniProt Q99720); test: Binding affinity to sigma-1 receptor (unknown origin) by PDSP assay
[10] = target: T2, 5-hydroxytryptamine receptor 2C (Rattus norvegicus, UniProt P08909); test: Displacement of [3H]mesulergine from rat 5-HT2C receptor by PDSP assay
T2 sequence (P08909 whole entry): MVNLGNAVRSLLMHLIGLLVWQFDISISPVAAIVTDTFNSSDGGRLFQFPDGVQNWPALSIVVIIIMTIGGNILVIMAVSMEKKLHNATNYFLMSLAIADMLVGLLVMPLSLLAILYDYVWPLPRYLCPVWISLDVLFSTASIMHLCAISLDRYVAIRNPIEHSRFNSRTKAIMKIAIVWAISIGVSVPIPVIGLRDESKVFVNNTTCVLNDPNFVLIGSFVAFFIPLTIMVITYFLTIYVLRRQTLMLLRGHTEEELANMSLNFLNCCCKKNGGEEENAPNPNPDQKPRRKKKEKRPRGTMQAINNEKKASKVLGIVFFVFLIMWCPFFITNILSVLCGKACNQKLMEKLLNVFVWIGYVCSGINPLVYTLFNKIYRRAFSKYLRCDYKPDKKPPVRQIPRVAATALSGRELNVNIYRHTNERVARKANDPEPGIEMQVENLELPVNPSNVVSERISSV
In short: (§1)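 Ki values were determined by the NIMH Psychoactive Drug Screening Program using radioligand displacement. Compounds first went through a primary assay.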

[11] = target: 5-hydroxytryptamine receptor 7 (Homo sapiens, UniProt P34969); test: Displacement of [3H]LSD from human 5-HT7 receptor by PDSP assay
[12] = target: 5-hydroxytryptamine receptor 2A (Rattus norvegicus, UniProt P14842); test: Displacement of [3H]ketanserin from rat 5-HT2A receptor by PDSP assay; in short: as §1
Chain of 5-hydroxytryptamine receptor 2A (P14842 whole entry): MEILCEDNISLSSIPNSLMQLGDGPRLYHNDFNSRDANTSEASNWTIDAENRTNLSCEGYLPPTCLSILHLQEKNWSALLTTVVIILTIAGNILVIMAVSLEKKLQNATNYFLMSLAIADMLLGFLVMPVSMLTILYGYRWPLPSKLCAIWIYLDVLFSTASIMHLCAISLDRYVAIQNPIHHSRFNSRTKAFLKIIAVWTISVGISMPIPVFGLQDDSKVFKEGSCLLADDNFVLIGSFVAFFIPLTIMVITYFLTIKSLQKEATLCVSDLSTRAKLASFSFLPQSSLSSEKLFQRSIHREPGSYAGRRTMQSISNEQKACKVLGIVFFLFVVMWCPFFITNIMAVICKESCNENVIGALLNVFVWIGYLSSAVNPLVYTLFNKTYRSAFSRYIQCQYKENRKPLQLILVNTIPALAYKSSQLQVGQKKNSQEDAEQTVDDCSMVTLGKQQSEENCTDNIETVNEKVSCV

Chain of D(1A) dopamine receptor (P21728 whole entry): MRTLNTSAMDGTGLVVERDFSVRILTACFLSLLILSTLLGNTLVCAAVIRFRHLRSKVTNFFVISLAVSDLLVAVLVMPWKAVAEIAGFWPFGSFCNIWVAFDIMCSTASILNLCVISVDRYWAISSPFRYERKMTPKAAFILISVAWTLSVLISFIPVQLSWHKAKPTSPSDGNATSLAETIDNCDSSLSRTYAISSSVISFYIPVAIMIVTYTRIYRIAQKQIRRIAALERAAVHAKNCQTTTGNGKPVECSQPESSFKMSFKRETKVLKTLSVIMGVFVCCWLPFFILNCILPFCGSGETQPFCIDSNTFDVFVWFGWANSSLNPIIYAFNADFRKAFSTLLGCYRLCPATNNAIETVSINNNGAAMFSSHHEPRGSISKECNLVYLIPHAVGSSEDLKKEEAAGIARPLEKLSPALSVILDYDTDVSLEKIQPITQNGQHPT
Chain of D(1B) dopamine receptor (P21918 whole entry): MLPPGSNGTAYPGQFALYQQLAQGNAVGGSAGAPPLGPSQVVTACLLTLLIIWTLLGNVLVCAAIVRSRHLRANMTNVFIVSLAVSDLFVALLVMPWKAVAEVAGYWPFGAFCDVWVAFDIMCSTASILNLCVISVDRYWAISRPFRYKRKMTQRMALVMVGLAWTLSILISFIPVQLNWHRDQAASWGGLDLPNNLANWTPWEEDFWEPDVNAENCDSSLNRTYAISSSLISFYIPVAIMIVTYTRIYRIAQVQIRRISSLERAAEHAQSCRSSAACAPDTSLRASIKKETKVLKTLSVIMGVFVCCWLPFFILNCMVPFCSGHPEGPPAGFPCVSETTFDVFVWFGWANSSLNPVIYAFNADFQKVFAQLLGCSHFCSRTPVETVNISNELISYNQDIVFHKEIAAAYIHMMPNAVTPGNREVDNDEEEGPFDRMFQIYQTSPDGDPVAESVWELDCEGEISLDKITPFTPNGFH
Chain of D(3) dopamine receptor (P35462 whole entry): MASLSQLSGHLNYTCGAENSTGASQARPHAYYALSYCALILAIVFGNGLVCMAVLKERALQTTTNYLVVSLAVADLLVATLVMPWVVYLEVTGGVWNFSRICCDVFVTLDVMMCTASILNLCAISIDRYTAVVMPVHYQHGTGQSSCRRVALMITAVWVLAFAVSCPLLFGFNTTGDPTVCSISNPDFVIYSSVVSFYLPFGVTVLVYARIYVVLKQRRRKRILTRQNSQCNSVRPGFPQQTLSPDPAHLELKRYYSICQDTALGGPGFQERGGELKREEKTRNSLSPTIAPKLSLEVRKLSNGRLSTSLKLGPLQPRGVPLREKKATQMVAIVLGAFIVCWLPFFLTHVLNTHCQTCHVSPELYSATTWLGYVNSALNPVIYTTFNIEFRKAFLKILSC
Chain of D(2) dopamine receptor (P14416 whole entry): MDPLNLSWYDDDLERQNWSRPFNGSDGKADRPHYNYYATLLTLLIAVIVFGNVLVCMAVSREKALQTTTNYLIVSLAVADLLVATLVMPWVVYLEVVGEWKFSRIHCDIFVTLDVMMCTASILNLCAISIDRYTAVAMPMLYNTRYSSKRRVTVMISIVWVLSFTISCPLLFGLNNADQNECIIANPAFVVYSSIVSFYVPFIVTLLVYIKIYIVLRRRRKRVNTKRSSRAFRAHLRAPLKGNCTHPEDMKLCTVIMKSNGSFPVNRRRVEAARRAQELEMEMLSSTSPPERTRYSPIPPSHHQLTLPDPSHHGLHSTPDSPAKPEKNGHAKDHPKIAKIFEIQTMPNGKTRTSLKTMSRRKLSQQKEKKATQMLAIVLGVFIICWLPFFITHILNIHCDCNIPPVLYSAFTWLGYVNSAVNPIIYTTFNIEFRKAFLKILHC
Chain of Sigma non-opioid intracellular receptor 1 (Q99720 whole entry): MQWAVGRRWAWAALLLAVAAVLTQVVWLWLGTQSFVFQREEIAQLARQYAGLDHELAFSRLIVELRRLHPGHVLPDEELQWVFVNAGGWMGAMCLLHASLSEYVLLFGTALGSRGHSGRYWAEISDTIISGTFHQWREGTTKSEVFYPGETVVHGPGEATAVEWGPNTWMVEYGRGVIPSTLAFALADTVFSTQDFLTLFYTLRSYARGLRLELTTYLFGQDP
Chain of 5-hydroxytryptamine receptor 7 (P34969 whole entry): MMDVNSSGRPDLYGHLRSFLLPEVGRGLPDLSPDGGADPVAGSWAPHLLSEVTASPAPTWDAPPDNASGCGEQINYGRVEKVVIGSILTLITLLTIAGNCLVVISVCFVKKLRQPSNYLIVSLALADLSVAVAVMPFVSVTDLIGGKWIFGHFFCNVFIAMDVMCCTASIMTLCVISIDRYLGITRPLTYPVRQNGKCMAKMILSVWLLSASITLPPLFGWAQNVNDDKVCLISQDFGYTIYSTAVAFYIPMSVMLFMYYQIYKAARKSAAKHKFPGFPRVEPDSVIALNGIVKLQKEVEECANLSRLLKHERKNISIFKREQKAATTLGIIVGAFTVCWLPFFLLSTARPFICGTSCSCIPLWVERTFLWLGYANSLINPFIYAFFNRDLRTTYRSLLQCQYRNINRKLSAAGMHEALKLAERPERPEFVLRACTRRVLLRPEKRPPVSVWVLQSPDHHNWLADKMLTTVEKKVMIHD

SMILES	inhibition [2] [%]	Ki ([1]; read-out: Ki) [nM]	Ratio Ki [3]	Ratio Ki [4]	Ki [2] [nM]	Ki ([5]; read-out: Ki) [nM]	Ki ([6]; read-out: Ki) [nM]	Ki [7] [nM]	also measured
Clc1ccc(N2CCN(CCc3cc4ccccc4o3)CC2)cc1	< 50	–	–	–	–	–	–	–	inhibition [1]: < 50%
Clc1ccc(N2CCN(CCCc3nc4ccccc4s3)CC2)cc1	–	1270	6.9	74.9	> 10000	214	–	–	–
Fc1ccc(OCCCN2CCN(c3ccc(Cl)cc3)CC2)cc1	–	135	–	–	2680	–	–	–	–
Clc1ccc(N2CCN(CCCOc3ccccc3)CC2)cc1	–	–	130	79.8	–	–	–	–	Ki ([6]; read-out: pKi (converted)): 5.5 nM; Ki ([5]; read-out: pKi (converted)): 794 nM
c1cnc(N2CCN(CCCCc3nc4ccccc4s3)CC2)nc1	–	–	–	–	–	–	0.84	–	–
[O-][S+](CCCN1CCN(c2ccc(Cl)cc2)CC1)c1ccc(F)cc1 (centres undefined)	< 50	–	103	48.8	–	1340	13	635	inhibition [1]: < 50%
Clc1ccc(N2CCN(CCCCc3nc4ccccc4o3)CC2)cc1	< 50	–	1.1	–	–	33	30.6	–	inhibition [1]: < 50%
O=C1c2ccc(F)cc2CC1CCN1CCN(c2ccc(Cl)cc2)CC1 (centres undefined)	< 50	641	406	253	–	2480	6.1	1540	–
Cc1ccc(N2CCN(CCCOc3ccc(F)cc3)CC2)nc1	–	260	170	951	2580	187	–	1050	–
Clc1ccc(N2CCCN(CCCc3cc4ccccc4o3)CC2)cc1	–	274	7.9	13.5	1520	1460	185	2510	–
Clc1ccc(N2CCN(CCCc3nc4ccccc4o3)CC2)cc1	–	1170	1.5	27.3	> 10000	180	145	3960	–
FC(F)(F)c1ccc(OCCCN2CCN(c3ccccn3)CC2)cc1	–	2340	29.6	91	> 10000	355	12	1090	–
Fc1ccc(CCCCN2CCN(c3ccc(Cl)cc3)CC2)cc1	–	589	33.5	36.4	1760	–	–	–	–
O=C(CCCN1CCN(c2ccc(Cl)cc2)CC1)c1ccc(F)cc1	–	–	–	–	–	–	17.5	–	–
Clc1ccc(N2CCN(CCc3nc4ccccc4o3)CC2)cc1	< 50	–	0.6	–	–	850	1410	–	inhibition [1]: < 50%
Fc1ccc(OCCCN2CCN(c3ncccn3)CC2)cc1	< 50	259	185	151	–	–	–	–	–

SMILES	inhibition [2] [%]	Ki ([1]; read-out: Ki) [nM]	Ratio Ki [3]	Ratio Ki [4]	Ki [2] [nM]	Ki ([5]; read-out: Ki) [nM]	Ki ([6]; read-out: Ki) [nM]	Ki [7] [nM]	also measured
Clc1ccc(N2CCN(CCCCCc3nc4ccccc4o3)CC2)cc1	–	7940	0.5	13	> 10000	119	240	3110	–
Fc1ccc(SCCCN2CCN(c3ncccn3)CC2)cc1	–	495	3.2	20.1	1370	–	–	–	–
Cc1ccc(N2CCN(CCCCc3ccc(F)cc3)CC2)nc1	–	521	–	–	3260	–	–	–	–
O=C1c2ccccc2CC1CCN1CCN(c2ccc(Cl)cc2)CC1 (centres undefined)	< 50	1700	126	–	–	4530	36	> 10000	Ki ([1]; read-out: pKi (converted)): 389 nM
Fc1ccc(CCCCN2CCN(c3ncccn3)CC2)cc1	–	134	–	–	3810	–	–	–	–
c1cnc(N2CCN(CCCc3nc4ccccc4s3)CC2)nc1	–	–	–	–	–	–	3.9	–	Ki [8]: 162 nM; pKi [8]: 6.79; Ki [9]: 350 nM; Ki [10]: 280 nM; Ki [11]: 342 nM; Ki [12]: 283 nM
Fc1ccc(SCCCN2CCN(c3ccccn3)CC2)cc1	–	265	28.1	32.1	3220	–	–	–	–
Cc1ccc(N2CCN(CCCSc3ccc(F)cc3)CC2)nc1	–	222	8.5	55.3	2160	170	20	1110	–
Clc1ccc(N2CCN(CCCCc3nc4ccccc4s3)CC2)cc1	–	1900	7.8	54.8	–	31	–	–	–
Fc1ccc(SCCCN2CCN(c3ccc(Cl)cc3)CC2)cc1	–	52	48.5	24.3	2810	–	–	–	–
Clc1ccc(N2C[C@H]3C[C@@H]2CN3CCCc2cc3ccccc3o2)cc1	< 50	–	0.3	> 4.2	–	–	2400	–	inhibition [1]: < 50%
Fc1ccc(CCCCN2CCN(c3ccccn3)CC2)cc1	–	–	–	–	1450	–	–	–	–
Fc1ccc2c(c1)CC(CCN1CCN(c3ccc(Cl)cc3)CC1)C2 (centres undefined)	< 50	837	–	–	–	2770	13	1420	–
Fc1ccc(OCCCN2CCC(c3ccc(Cl)cc3)CC2)cc1	–	126	73.3	4.3	867	–	–	–	–
Clc1ccc(N2CCN(CCCc3cc4ccccc4o3)CC2)cc1	< 50	1410	29	25.1	–	2290	78.9	1980	–
